In ChEMBL document CHEMBL4765333, “Novel NO-releasing scopoletin derivatives induce cell death via mitochondrial apoptosis pathway and cell cycle arrest” (Eur J Med Chem, 2020):
Active and inactive are the calls of the source. No cut-off for these calls is given here.

Assays:
[1] = Prodrug release in human MDA-MB-231 cells assessed as increase in intracellular NO level at 1 to 10 uM measured after 2.5 hrs by DAF-FM DA reagent based scanning electron microscopy; type: ADME, cell-based; conditions: mda-mb-231, 2.5 h, in the assay text read “laser scanning confocal microscopy” for “scanning electron microscopy”, dose 1-10 µM
Method in brief: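 After 24 h growth at 5×10^4 cells/well, MDA-MB-231 cells loaded with DAF-FM DA (5 µM) 30 min at 37°C, 5% CO2, PBS-washed, then incubated 2.5 h with compound at 1 or 10 µM (scopoletin at 10 µM). NO fluorescence imaged by laser scanning confocal microscopy.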

MDA-MB-231 [2] = assay: Induction of apoptosis in human MDA-MB-231 cells after 24 hrs by Hoechst33342 staining based fluorescence inverted microscopic analysis; type: functional, cell-based; conditions: dose 0.5-1.5 µM
Method in brief: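 MDA-MB-231 cells (5×10^4/well) attached 24 h, then treated 24 h with 0.5, 1 or 1.5 µM (DMSO vehicle control). Stained with Hoechst 33342 at 10 µg/ml for 5 min at 37°C in the dark, washed with PBS, and examined by inverted fluorescence microscopy for apoptotic nuclear morphology.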

MDA-MB-231 [3] = assay: Induction of apoptosis in human MDA-MB-231 cells assessed as necrotic cells at 1.5 uM after 24 hrs by Annexin V/propidium iodide based flow cytometric analysis (reference value: 0.019%); type: functional
Method in brief: (§1)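 MDA-MB-231 cells (2×10^5/well) attached 24 h, then treated 24 h with 1, 1.5, 2 or 3 µM, DMSO as control. Cells harvested, PBS-washed, resuspended in binding buffer, stained with Annexin V and PI for 30 min at 37°C in the dark, and analysed by flow cytometry for quadrant percentages; three experiments.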

MDA-MB-231 [4] = assay: Induction of apoptosis in human MDA-MB-231 cells assessed as viable cells at 1.5 uM after 24 hrs by Annexin V/propidium iodide based flow cytometric analysis (reference value: 99%); type: functional; conditions: read-out: Activity; method in brief: as §1
MDA-MB-231 [5] = assay: Induction of apoptosis in human MDA-MB-231 cells assessed as early apoptotic cells at 2 uM after 24 hrs by Annexin V/propidium iodide based flow cytometric analysis (reference value: 0.94%); type: functional; method in brief: as §1
MDA-MB-231 [6] = assay: Induction of mitochondrial membrane potential depolarization in human MDA-MB-231 cells assessed as proportion of cells with depolarized MMP at 1 uM incubated for 18 hrs by JC-1 staining based flow cytometry (reference value: 0.72%); type: functional
MDA-MB-231 [7] = assay: Induction of mitochondrial membrane potential depolarization in human MDA-MB-231 cells assessed as proportion of cells with depolarized MMP at 1.5 uM incubated for 18 hrs by JC-1 staining based flow cytometry (reference value: 0.72%); type: functional
MDA-MB-231 [8] = assay: Induction of mitochondrial membrane potential depolarization in human MDA-MB-231 cells assessed as proportion of cells with hyperpolarized MMP at 1 uM incubated for 18 hrs by JC-1 staining based flow cytometry (reference value: 98.4%); type: functional
MDA-MB-231 [9] = assay: Induction of mitochondrial membrane potential depolarization in human MDA-MB-231 cells assessed as proportion of cells with hyperpolarized MMP at 2 uM incubated for 18 hrs by JC-1 staining based flow cytometry (reference value: 98.4%); type: functional
MDA-MB-231 [10] = assay: Induction of intracellular reactive oxygen species generation in human MDA-MB-231 cells at 1 uM measured after 24 hrs by DCFH-DA staining based flow cytometry analysis relative to control; type: functional
Method in brief: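 MDA-MB-231 cells at 2×10^5 cells/well, grown 24 h, exposed 24 h to compound (1, 1.5, 2 µM) or DMSO control. Cells then took up DCFH-DA for 30 min at 37°C in the dark, were PBS-washed, resuspended in serum-free medium and analysed by flow cytometry. Relative DCF level vs control; mean ± SD, n = 3.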

[11] = (§2) Induction of intracellular reactive oxygen species generation in human MDA-MB-231 cells assessed as proportion of FL1-H negative cells at 1 uM measured after 24 hrs by DCFH-DA staining based flow cytometry analysis (reference value: 52.2%); type: functional, MDA-MB-23
MDA-MB-231 [12] = assay: Induction of apoptosis in human MDA-MB-231 cells assessed as up-regulation of Bax expression at 1.5 to 6 uM measured after 8 hrs by Western blot analysis; type: functional, cell-based; conditions: dose 1.5-6 µM
Method in brief: (§3)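 MDA-MB-231 cells (8×10^5 per 60 mm dish) attached 24 h, then exposed 8 h to 1.5, 3 or 6 µM, DMSO as control. Lysates quantified by BCA; 30 µg protein run on 4–20% SDS-PAGE, transferred to PVDF, probed for Bcl-2, Bax, Bad, cleaved caspase-9, cleaved caspase-3 and PARP, with ECL detection. Densitometric relative levels; three experiments.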

MDA-MB-231 [13] = assay: Induction of apoptosis in human MDA-MB-231 cells assessed as up-regulation of Bad expression at 1.5 to 6 uM measured after 8 hrs by Western blot analysis; type: functional, cell-based; conditions: dose 1.5-6 µM; method in brief: as §3
[14] = Antiproliferative activity against human MDA-MB-231 cells assessed as inhibition of cell proliferation rate at 4 uM measured after 48 hrs by MTT assay; type: functional; conditions: MDA-MB-23
Method in brief: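 MDA-MB-231 cells in DMEM with 10% FBS, ~5,000 cells/well, 24 h attachment, then compound for 48 h at 37°C, 5% CO2. MTT 0.5 mg/ml final for 4 h, DMSO solubilization, absorbance 570 nm; inhibition relative to untreated cells; experiments done three times.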

MDA-MB-231 [15] = assay: Induction of cell cycle arrest in human MDA-MB-231 cells assessed as accumulation at G2/M phase at 2 uM measured after 24 hrs by propidium iodide staining based flow cytometric method (reference value: 18.55%); type: functional
MDA-MB-231 [16] = assay: Induction of cell cycle arrest in human MDA-MB-231 cells assessed as accumulation at G0/G1 phase at 1 uM measured after 24 hrs by propidium iodide staining based flow cytometric method (reference value: 45.71%); type: functional
MDA-MB-231 [17] = assay: Induction of cell cycle arrest in human MDA-MB-231 cells assessed as accumulation at G0/G1 phase at 2 uM measured after 24 hrs by propidium iodide staining based flow cytometric method (reference value: 45.71%); type: functional
[18] = Prodrug release in human MDA-MB-231 cells assessed as increase in intracellular NO level at 25 uM measured after 2.5 hrs by total nitric oxide assay; type: ADME, cell-based; conditions: mda-mb-23, 2.5 h
Method in brief: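 MDA-MB-231 (2×10^5 cells/well) cultured 24 h, then treated 2.5 h with compound at 25 µM or DMSO. Cells harvested, lysed in nitric oxide assay buffer 1 h on ice; lysate NO quantified with a total nitric oxide assay kit. Mean ± SD, n = 3.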

MDA-MB-23 = assay: Induction of mitochondrial membrane potential depolarization in human MDA-MB-231 cells incubated for 18 hrs by JC-1 staining based flow cytometry; type: functional, cell-based; conditions: dose 1-2 µM
[19] = as §2, with “at 2” for “at 1”, “uM pretreated with ROS scavenger, NAC for 2 hrs prior to incubation with compound and” for “uM”; type: functional, MDA-MB-23

Question: Which Drug metabolism [1] does the source give for `COc1cc2cc(N)c(=O)oc2cc1OCCCOc1no[n+]([O-])c1S(=O)(=O)c1ccccc1` here?
Answer: Its Drug metabolism is “Metabolite_Detected”.

Question: What about the Activity (MDA-MB-231 [2]) of the same compound?
Answer: The Activity was “Dose-dependent effect”.

Question: What about the Activity (MDA-MB-231 [3]) of the same compound?
Answer: The Activity was 0.31%.

Question: And the viability at 1.5 µM (MDA-MB-231 [4])?
Answer: The viability at 1.5 µM was 75.7%.

Question: What about the Activity (MDA-MB-231 [5]) of the same compound?
Answer: The Activity was 12.9%.

Question: What about the Activity (MDA-MB-231 [6]) of the same compound?
Answer: The Activity was 5.4%.

Question: And the Activity (MDA-MB-231 [7])?
Answer: Its Activity is 17.7%.

Question: What about the Activity (MDA-MB-231 [8]) of the same compound?
Answer: Its Activity is 93.2%.

Question: What about the Activity (MDA-MB-231 [9]) of the same compound?
Answer: The Activity was 67.8%.

Question: What about the “fold change (FC)” value (MDA-MB-231 [10]) of the same compound?
Answer: Its value is 1.31.

Question: And the Activity [11]?
Answer: The Activity was 35%.

Question: What about the Activity (MDA-MB-231 [12]) of the same compound?
Answer: The Activity was “Active”.

Question: What about the Activity (MDA-MB-231 [13]) of the same compound?
Answer: The Activity was “Active”.

Question: And the inhibition at 4 µM [14]?
Answer: The inhibition at 4 µM was 91.2%.

Question: And the Activity (MDA-MB-231 [15])?
Answer: The Activity was 40.29%.

Question: And the Activity (MDA-MB-231 [16])?
Answer: The Activity was 43.06%.

Question: And the Activity (MDA-MB-231 [17])?
Answer: Its Activity is 38.05%.

Question: What about the Drug metabolism [18] of the same compound?
Answer: Its Drug metabolism is “Metabolite_Detected”.

Question: And the Activity (MDA-MB-23)?
Answer: Its Activity is “Dose-dependent effect”.

Question: And the Activity [19]?
Answer: Its Activity is 49%.
